In brackets after ≈: the same amount, converted by molar mass. Activity calls are given as the source filed them. The calls are words filed in the database; no cut-off is given here.
Key:
[1] = Selectivity index, ratio of IC50 for African green monkey vero cells to EC50 for HHV-2 compound administered post viral infection
Method in brief: (§1)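 Antiviral SI calculated as Vero IC50 divided by the post-infection plaque-reduction EC50 for each virus on Vero cells.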

Jurkat [2] = assay: Selectivity index, ratio of IC50 for African green monkey Vero cells to IC50 for human Jurkat cells; format: functional
Method in brief: (§2)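 SI calculated as Vero IC50 divided by HeLa, Jurkat or U937 IC50, all from the 48 h MTT assay.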

Human alphaherpesvirus 2 [3] = assay: Antiviral activity against HHV-2 VR-734-G infected in African green monkey Vero cells assessed as viral plaque size reduction at 20.8 uM after 72 hrs by crystal violet staining based inverted microscopic analysis relative to control; format: functional; design: scale not given: the % may be the effect or the level left
Method in brief: (§3)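 Vero cells (2.5 × 10^4/well) infected with 100 PFU/well, with compound in CMC added 2 h after infection. Incubation was 72 h for HHV strains and 8 days for DENV-2, then formaldehyde/crystal violet staining. Twenty plaques per concentration per well were imaged and their areas […] measured against mock-treated controls. Two experiments in duplicate.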

Aspergillus terreus = assay: Antifungal activity against Aspergillus terreus CDC 317 assessed as microbial growth inhibition by microdilution assay; format: functional, organism-based
Method in brief: (§4)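 Broth microdilution under CLSI M38-A with modifications, in duplicate, at final compound concentrations of 50–3.125 μg/mL. […] Values are the geometric mean of duplicate tests in three assays. Assay DMSO was 0.05%.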

Candida parapsilosis = assay: Antifungal activity against Candida parapsilosis ATCC 22019 assessed as microbial growth inhibition after 24 hrs by microdilution assay; format: functional, organism-based
Method in brief: (§5)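 Yeast microdilution by the AFST-EUCAST method at an inoculum of 1–5 × 10^5 CFU/mL, final compound concentrations 50–3.125 μg/mL, in duplicate. MIC is the lowest concentration giving 90% growth reduction after 24 h at 35 °C. Untreated inoculum served as negative control. Values are the geometric mean of duplicate tests in three assays.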

Candida tropicalis = assay: Antifungal activity against Candida tropicalis ATCC 200956 assessed as microbial growth inhibition after 24 hrs by microdilution assay; format: functional, organism-based; method in brief: as §5
[4] = Cytotoxicity against human U937 cells assessed as cell growth inhibition after 48 hrs by MTT assay; format: functional, cell-based; conditions: U-937, 48 h
Method in brief: (§6)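 MTT assay. Vero and HeLa cells plated at 2.0 × 10^4/well and preincubated 24 h; Jurkat and U937 plated at 3.0 × 10^4/well. Compounds were applied 48 h at 37 °C, 5% CO2, with 0.05% DMSO. Absorbance read at 570 nm and IC50 taken by linear regression. Values are the geometric mean of two experiments in quadruplicate.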

Human alphaherpesvirus 2 [5] = assay: Antiviral activity against HHV-2 VR-734-G infected in African green monkey Vero cells assessed as reduction in plaque formation administered simultaneously with virus for 1 hr measured after 72 hrs by crystal violet staining technique; format: functional, organism-based
Method in brief: (§7)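 Plaque reduction on Vero monolayers (2.5 × 10^4 cells/well) infected with 100 PFU/well. Pre-infection arm: virus–compound mixture added for 1 h at 37 °C, PBS wash, then CMC overlay. Post-infection arm: virus adsorbed 1 h, washed, then compound given in CMC. CMC was 1% for HHV-1, 0.75% for HHV-2 and 2% for DENV-2. Plates ran 72 h (HHV) or 8 days (DENV-2) before crystal violet staining. EC50 came from linear regression over ≥4 dilutions in quadruplicate.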

Aspergillus flavus = assay: Antifungal activity against Aspergillus flavus ATCC 204304 assessed as microbial growth inhibition by microdilution assay; format: functional, organism-based; method in brief: as §4
HeLa [6] = assay: Selectivity index, ratio of IC50 for African green monkey Vero cells to IC50 for human HeLa cells; format: functional; method in brief: as §2
Trichophyton rubrum = assay: Antifungal activity against Trichophyton rubrum ATCC 28188 assessed as microbial growth inhibition after 6 days by microdilution assay; format: functional; conditions: ATCC 28188, 144 h; method in brief: as §4
[7] = Selectivity index, ratio of IC50 for African green monkey vero cells to EC50 for DENV-2 compound administered post viral infection; method in brief: as §1
Human alphaherpesvirus 2 [8] = assay: Antiviral activity against HHV-2 VR-734-G infected in African green monkey Vero cells assessed as reduction of viral titer at maximal non-toxic concentration after 72 hrs by crystal violet staining assay relative to control; format: functional
Method in brief: (§8)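 End-point titration on Vero monolayers (2.0 × 10^4 cells/well, ≥80% confluent) with 10 TCID50 virus. Virus–compound mixtures (6.25–50 μg/mL) in DMEM/2% FBS with CMC (1% for HHV-1, 0.5% for HHV-2) were held 15 min at room temperature. Incubation was 48 h (HHV-1) or 72 h (HHV-2) at 37 °C, then formaldehyde/crystal violet staining and plaque counting. Read-out is the viral titer reduction factor. Two experiments in quadruplicate.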

dengue virus type 2 [9] = assay: Antiviral activity against DENV-2 New guinea infected in African green monkey Vero cells assessed as reduction in plaque formation administered simultaneously with virus for 1 hr measured after 8 days by crystal violet staining technique; format: functional, organism-based; method in brief: as §7
HeLa [10] = assay: Cytotoxicity against human HeLa cells assessed as cell growth inhibition after 48 hrs by MTT assay; format: functional, cell-based; method in brief: as §6
Fusarium oxysporum = assay: Antifungal activity against Fusarium oxysporum ATCC 48112 assessed as microbial growth inhibition after 48 hrs by microdilution assay; format: functional, organism-based; method in brief: as §4
Human alphaherpesvirus 1 [11] = assay: Antiviral activity against HHV-1 CDC Atlanta infected in African green monkey Vero cells assessed as reduction in plaque formation administered post viral infection after 72 hrs by crystal violet staining technique; format: functional, organism-based; method in brief: as §7
Vero [12] = assay: Cytotoxicity against African green monkey Vero cells assessed as inhibition of cell proliferation after 72 hrs; format: cell-based; conditions: Chlorocebus sabaeus
Vero [13] = assay: Cytotoxicity against African green monkey Vero cells assessed as inhibition of cell proliferation after 8 days; format: cell-based; conditions: Chlorocebus sabaeus, 192 h
Vero [14] = assay: Cytotoxicity against African green monkey Vero cells assessed as cell growth inhibition after 48 hrs by MTT assay; format: cell-based; conditions: Chlorocebus sabaeus; method in brief: as §6
Human alphaherpesvirus 2 [15] = assay: Antiviral activity against HHV-2 VR-734-G infected in African green monkey Vero cells assessed as reduction in plaque formation administered post viral infection after 72 hrs by crystal violet staining technique; format: functional, organism-based; conditions: Human alphaherpesvirus 2, VR-734-G; method in brief: as §7
dengue virus type 2 [16] = assay: Antiviral activity against DENV-2 New guinea infected in African green monkey Vero cells assessed as inhibition of virus-induced cytopathic effect after 3 days by crystal violet staining based inverted microscopic analysis relative to control; format: functional, organism-based
Candida albicans = assay: Antifungal activity against Candida albicans […] assessed as microbial growth inhibition after 24 hrs by microdilution assay; format: functional, organism-based; method in brief: as §5
[17] = test system: Trichophyton mentagrophytes; assay: Antifungal activity against Trichophyton mentagrophytes ATCC 24198 assessed as microbial growth inhibition after 6 days by microdilution assay; format: functional; conditions: ATCC 24198, 144 h; method in brief: as §4
Human alphaherpesvirus 1 [18] = assay: Antiviral activity against HHV1 CDC Atlanta infected in African green monkey Vero cells assessed as reduction of viral titer at maximal non-toxic concentration after 48 hrs by crystal violet staining assay relative to control; format: functional; method in brief: as §8
Vero [19] = assay: Selectivity index, ratio of IC50 for African green monkey Vero cells to IC50 for human U937 cells; format: functional; method in brief: as §2
dengue virus type 2 [20] = assay: Antiviral activity against DENV-2 New guinea infected in African green monkey Vero cells assessed as reduction in plaque formation administered post viral infection after 8 days by crystal violet staining technique; format: functional, organism-based; conditions: 192 h; method in brief: as §7
Jurkat [21] = assay: Cytotoxicity against human Jurkat cells assessed as cell growth inhibition after 48 hrs by MTT assay; format: functional, cell-based; method in brief: as §6
[22] = Selectivity index, ratio of IC50 for African green monkey vero cells to EC50 for HHV-1 compound administered post viral infection; method in brief: as §1
Human alphaherpesvirus 2 [23] = assay: Antiviral activity against HHV-2 VR-734-G infected in African green monkey Vero cells assessed as maximal non toxic concentration causing reduction of viral titer after 72 hrs by crystal violet staining assay; format: functional; method in brief: as §8
Human alphaherpesvirus 1 [24] = assay: Antiviral activity against HHV-1 CDC Atlanta infected in African green monkey Vero cells assessed as maximal non toxic concentration causing reduction of viral titer after 48 hrs by crystal violet staining assay; format: functional; method in brief: as §8
Human alphaherpesvirus 1 [25] = assay: Antiviral activity against HHV-1 CDC Atlanta infected in African green monkey Vero cells assessed as reduction in plaque formation administered simultaneously with virus for 1 hr measured after 72 hrs by crystal violet staining technique; format: functional, organism-based; method in brief: as §7
Aspergillus fumigatus = assay: Antifungal activity against Aspergillus fumigatus ATCC 204305 assessed as microbial growth inhibition by microdilution assay; format: functional, organism-based; method in brief: as §4
Human alphaherpesvirus 1 [26] = assay: Antiviral activity against acyclovir-resistant HHV-1 29R infected in African green monkey Vero cells assessed as viral plaque size reduction at 29 uM after 72 hrs by crystal violet staining based inverted microscopic analysis relative to control; format: functional; design: scale not given: the % may be the effect or the level left; method in brief: as §3
Human alphaherpesvirus 1 [27] = assay: Antiviral activity against HHV-1 CDC Atlanta infected in African green monkey Vero cells assessed as viral plaque size reduction at 29 uM after 72 hrs by crystal violet staining based inverted microscopic analysis relative to control; format: functional; design: scale not given: the % may be the effect or the level left; method in brief: as §3
dengue virus type 2 [28] = assay: Antiviral activity against DENV-2 New guinea infected in African green monkey Vero cells assessed as viral plaque size reduction at 3.6 uM after 8 days by crystal violet staining based inverted microscopic analysis relative to control; format: functional; design: scale not given: the % may be the effect or the level left; method in brief: as §3
dengue virus type 2 [29] = assay: Antiviral activity against DENV-2 New guinea infected in African green monkey Vero cells assessed as maximal non toxic concentration causing inhibition of virus-induced cytopathic effect after 3 days by crystal violet staining based inverted microscopic analysis; format: functional

Structure (SMILES)	Ratio IC50/EC50 [1]	Activity (Aspergillus terreus)	Activity (Candida parapsilosis)	Activity (Candida tropicalis)	IC50 [4] [µM]	EC50 (Human alphaherpesvirus 2 [5])	Activity (Aspergillus flavus)	Ratio IC50/EC50 [7]	fold change (FC) (Human alphaherpesvirus 2 [8])	EC50 (dengue virus type 2 [9])	IC50 (HeLa [10]) [µM]	Activity (Fusarium oxysporum)	IC50 (Vero [12]) [µM]	IC50 (Vero [13]) [µM]	EC50 (Human alphaherpesvirus 2 [15]) [µM]	Activity (dengue virus type 2 [16])	Activity (Candida albicans)	fold change (FC) (Human alphaherpesvirus 1 [18])	EC50 (dengue virus type 2 [20]) [µM]	IC50 (Jurkat [21]) [µM]	other results
CC(C)c1cc2c(cc1O)[C@@]1(C)CCC[C@@](C)(C=O)[C@@H]1CC2 [18-OXOFERRUGINOL]	5.9	inactive	inactive	inactive	33.2	Not Active	inactive	10.4	1000	Not Active	60	inactive	97.8	52.2	16.6	Active	inactive	inactive	5	21.6	Ratio IC50 (Jurkat [2]): 4.2; Activity (Human alphaherpesvirus 2 [3]): 68.2%; Ratio IC50 (HeLa [6]): 1.5; MIC80 (Trichophyton rubrum): 41.7 µM (≈ 12.5 µg/mL); EC50 (Human alphaherpesvirus 1 [11]; Human alphaherpesvirus 1, CDC Atlanta, Vero, 72 h, read-out: EC50): 19.6 µM; IC50 (Vero [14]): 90.8 µM; MIC80 [17]: 83.3 µM (≈ 25 µg/mL); Ratio IC50 (Vero [19]): 2.7; Ratio IC50/EC50 [22]: 4.9; MNTD (Human alphaherpesvirus 2 [23]): 41.7 µM; MNTD (Human alphaherpesvirus 1 [24]): inactive; EC50 (Human alphaherpesvirus 1 [25]): Not Active; Activity (Aspergillus fumigatus): inactive
CC(C)c1cc2c(cc1O)[C@@]1(C)CCC[C@@](C)(CN3C(=O)c4ccccc4C3=O)[C@@H]1CC2	10	inactive	inactive	inactive	> 50	Not Active	inactive	57.7	1000	Not Active	> 50	inactive	191	80.8	19.2	Active	inactive	100	1.4	> 50	Activity (Human alphaherpesvirus 1 [26]): 87.1%; EC50 (Human alphaherpesvirus 1 [11]; vero): Not Active; Activity (Human alphaherpesvirus 1 [27]): 93.7%; MNTD (Human alphaherpesvirus 2 [23]): 29 µM; Activity (dengue virus type 2 [28]): 77.9%; MNTD (Human alphaherpesvirus 1 [24]): 14.5 µM; EC50 (Human alphaherpesvirus 1 [25]): Not Active; Activity (Aspergillus fumigatus): inactive
NC(=O)c1ncn([C@@H]2O[C@H](CO)[C@@H](O)[C@H]2O)n1 [RIBAVIRIN]	–	–	–	–	–	–	–	–	–	–	–	–	–	–	–	Active	–	–	13.5	–	MNTD (dengue virus type 2 [29]): 123 µM

Reference: ChEMBL document CHEMBL3758103, “Anti-herpetic and anti-dengue activity of abietane ferruginol analogues synthesized from (+)-dehydroabietylamine” (Eur J Med Chem, 2016)
